Laboratory results published in ChEMBL document CHEMBL1165965, “Synthesis and structure-activity relationships of 1,2,3,4-tetrahydropyrido[2,3-b]pyrazines as potent and selective inhibitors of the anaplastic lymphoma kinase” (Bioorg Med Chem, 2010).

Experiments:
[1] = molecular target: Serine/threonine-protein kinase SIK1 (Homo sapiens) (UniProt P57059); assay: Inhibition of SIK at 1 uM
[2] = molecular target: Serine/threonine-protein kinase SBK1 (Homo sapiens) (UniProt Q52WX2); assay: Inhibition of SBK1 at 1 uM
[3] = molecular target: Bone morphogenetic protein receptor type-1A (Homo sapiens) (UniProt P36894); assay: Inhibition of BMPR1A at 1 uM
How it was run: (§1)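 Ambit KINOMEscan screen at a single concentration across a 250–400 kinase panel, recorded as percent inhibition. Selectivity was expressed as S(90), the fraction of kinases inhibited >90%.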

[4] = molecular target: T1, Tyrosine-protein kinase Mer (Homo sapiens) (UniProt Q12866); assay: Inhibition of MERTK at 1 uM
T1 sequence (whole entry): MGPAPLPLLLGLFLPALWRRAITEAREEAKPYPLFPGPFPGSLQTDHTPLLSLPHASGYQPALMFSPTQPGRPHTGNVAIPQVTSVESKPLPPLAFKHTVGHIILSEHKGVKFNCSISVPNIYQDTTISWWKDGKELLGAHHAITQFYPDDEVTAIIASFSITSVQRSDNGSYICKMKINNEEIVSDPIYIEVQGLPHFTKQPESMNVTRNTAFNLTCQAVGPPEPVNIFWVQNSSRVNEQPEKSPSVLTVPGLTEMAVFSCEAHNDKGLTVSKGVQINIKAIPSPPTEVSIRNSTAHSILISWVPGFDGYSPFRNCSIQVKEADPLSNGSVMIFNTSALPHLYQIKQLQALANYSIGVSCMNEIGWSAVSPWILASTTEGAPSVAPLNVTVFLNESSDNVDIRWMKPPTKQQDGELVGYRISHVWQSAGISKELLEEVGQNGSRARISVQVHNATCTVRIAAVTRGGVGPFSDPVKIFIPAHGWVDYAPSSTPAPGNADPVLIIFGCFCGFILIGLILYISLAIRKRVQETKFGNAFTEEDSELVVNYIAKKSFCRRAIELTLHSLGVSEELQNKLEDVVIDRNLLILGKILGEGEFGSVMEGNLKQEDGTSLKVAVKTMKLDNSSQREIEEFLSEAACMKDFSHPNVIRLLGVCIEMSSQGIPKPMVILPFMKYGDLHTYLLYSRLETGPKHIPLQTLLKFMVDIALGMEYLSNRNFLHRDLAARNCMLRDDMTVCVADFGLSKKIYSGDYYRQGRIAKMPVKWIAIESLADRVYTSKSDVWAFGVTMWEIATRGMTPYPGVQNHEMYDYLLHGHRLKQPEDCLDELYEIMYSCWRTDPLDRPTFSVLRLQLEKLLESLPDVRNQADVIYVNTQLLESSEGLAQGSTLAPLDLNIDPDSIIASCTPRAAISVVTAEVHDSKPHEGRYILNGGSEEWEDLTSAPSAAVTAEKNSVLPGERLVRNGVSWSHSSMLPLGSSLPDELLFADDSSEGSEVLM
How it was run: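 Kinase-panel screen using KINOMEscan technology, with 250–400 kinases per panel. Each compound was tested at a single concentration, and inhibition of each kinase was recorded. Selectivity was summarised as S(90), the fraction of kinases inhibited by more than 90%.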

[5] = molecular target: Misshapen-like kinase 1 (Homo sapiens) (UniProt Q8N4C8); assay: Inhibition of MINK at 1 uM
[6] = molecular target: Calcium/calmodulin-dependent protein kinase type 1D (Homo sapiens) (UniProt Q8IU85); assay: Inhibition of CAMK1D at 1 uM; how it was run: as §1
[7] = molecular target: Mitogen-activated protein kinase 7 (Homo sapiens) (UniProt Q13164); assay: Inhibition of ERK5 at 1 uM
[8] = molecular target: Protein-tyrosine kinase 6 (Homo sapiens) (UniProt Q13882); assay: Inhibition of BRK at 1 uM; how it was run: as §1
[9] = molecular target: Casein kinase I isoform gamma-3 (Homo sapiens) (UniProt Q9Y6M4); assay: Inhibition of CSNK1G3 at 1 uM
How it was run: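 Single-concentration screen using Ambit Bioscience KINOMEscan technology across a panel of 250–400 kinases. Per-kinase inhibition from this screen was summarized as S(90), the fraction of kinases inhibited by more than 90%.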

[10] = molecular target: Protein kinase C delta type (Homo sapiens) (UniProt Q05655); assay: Inhibition of PRKCD at 1 uM
[11] = molecular target: RAC-alpha serine/threonine-protein kinase (Homo sapiens) (UniProt P31749); assay: Inhibition of AKT1 at 1 uM; how it was run: as §1
[12] = molecular target: Leukocyte tyrosine kinase receptor (Homo sapiens) (UniProt P29376); assay: Inhibition of LTK at 1 uM
How it was run: (§2)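 Single-concentration screen on the Ambit KINOMEscan platform, run against a panel of 250–400 kinases. Per-kinase inhibition was also summarized as S(90), the fraction of kinases inhibited by more than 90%.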

[13] = molecular target: MAP kinase-activated protein kinase 2 (Homo sapiens) (UniProt P49137); assay: Inhibition of MAPKAPK2 at 1 uM
[14] = molecular target: Ribosomal protein S6 kinase alpha-4 (Homo sapiens) (UniProt O75676); assay: Inhibition of RPS6KA4 C-terminal domain2 at 1 uM
[15] = molecular target: Ribosomal protein S6 kinase alpha-4 (Homo sapiens) (UniProt O75676); assay: Inhibition of RPS6KA4 N-terminal domain1 at 1 uM
[16] = molecular target: Non-receptor tyrosine-protein kinase TYK2 (Homo sapiens) (UniProt P29597); assay: Inhibition of TYK2 JH1 catalytic domain at 1 uM; how it was run: as §2
[17] = molecular target: SRSF protein kinase 3 (Homo sapiens) (UniProt Q9UPE1); assay: Inhibition of SRPK3 at 1 uM
[18] = molecular target: T2, Serine/threonine-protein kinase 17A (Homo sapiens) (UniProt Q9UEE5); assay: Inhibition of DRAK1 at 1 uM
T2 sequence (whole entry): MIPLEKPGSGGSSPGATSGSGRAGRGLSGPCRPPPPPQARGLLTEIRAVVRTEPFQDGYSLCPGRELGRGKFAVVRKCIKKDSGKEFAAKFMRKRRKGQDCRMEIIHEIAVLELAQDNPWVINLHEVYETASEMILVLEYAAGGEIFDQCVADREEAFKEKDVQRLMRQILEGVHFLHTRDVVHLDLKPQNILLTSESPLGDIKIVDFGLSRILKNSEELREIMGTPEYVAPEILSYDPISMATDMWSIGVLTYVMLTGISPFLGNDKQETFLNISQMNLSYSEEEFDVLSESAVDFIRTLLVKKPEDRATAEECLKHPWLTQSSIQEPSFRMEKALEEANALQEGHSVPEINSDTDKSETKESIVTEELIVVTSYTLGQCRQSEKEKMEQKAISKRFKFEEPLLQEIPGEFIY

Chain of RAC-alpha serine/threonine-protein kinase (Homo sapiens) (P31749 whole entry): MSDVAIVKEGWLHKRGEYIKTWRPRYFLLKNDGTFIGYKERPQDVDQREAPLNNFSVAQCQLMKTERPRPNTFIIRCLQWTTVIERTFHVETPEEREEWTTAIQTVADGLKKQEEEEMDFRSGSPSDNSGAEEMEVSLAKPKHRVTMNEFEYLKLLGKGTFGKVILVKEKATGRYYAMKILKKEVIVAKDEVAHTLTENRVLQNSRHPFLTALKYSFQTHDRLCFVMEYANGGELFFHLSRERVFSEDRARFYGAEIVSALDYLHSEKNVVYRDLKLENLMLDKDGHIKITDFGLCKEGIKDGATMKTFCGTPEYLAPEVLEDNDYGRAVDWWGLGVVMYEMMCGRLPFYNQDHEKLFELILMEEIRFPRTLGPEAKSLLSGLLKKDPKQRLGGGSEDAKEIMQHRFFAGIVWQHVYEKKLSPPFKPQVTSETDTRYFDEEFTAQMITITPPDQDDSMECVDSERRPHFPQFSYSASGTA
Chain of Ribosomal protein S6 kinase alpha-4 (Homo sapiens) (O75676 whole entry, looked up, the tested form may be a part): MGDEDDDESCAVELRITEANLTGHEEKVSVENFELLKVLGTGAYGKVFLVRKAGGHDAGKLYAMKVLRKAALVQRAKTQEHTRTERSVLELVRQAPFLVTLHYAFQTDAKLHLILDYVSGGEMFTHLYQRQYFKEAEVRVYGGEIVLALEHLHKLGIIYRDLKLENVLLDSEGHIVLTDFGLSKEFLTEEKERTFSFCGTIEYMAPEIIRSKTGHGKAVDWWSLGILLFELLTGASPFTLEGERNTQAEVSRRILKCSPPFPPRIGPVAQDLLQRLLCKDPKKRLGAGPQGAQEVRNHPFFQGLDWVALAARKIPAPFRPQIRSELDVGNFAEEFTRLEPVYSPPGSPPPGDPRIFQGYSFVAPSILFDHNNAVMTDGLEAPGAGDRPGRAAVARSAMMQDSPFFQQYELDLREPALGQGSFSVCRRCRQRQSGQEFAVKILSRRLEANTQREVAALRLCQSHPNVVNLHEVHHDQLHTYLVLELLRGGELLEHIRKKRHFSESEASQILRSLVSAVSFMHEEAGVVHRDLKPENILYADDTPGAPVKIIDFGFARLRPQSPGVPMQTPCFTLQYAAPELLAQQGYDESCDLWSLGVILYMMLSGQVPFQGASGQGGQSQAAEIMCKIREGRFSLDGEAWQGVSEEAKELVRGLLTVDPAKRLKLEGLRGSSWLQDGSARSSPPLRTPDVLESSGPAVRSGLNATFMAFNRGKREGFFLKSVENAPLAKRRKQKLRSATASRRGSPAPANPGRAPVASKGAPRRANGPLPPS
Chain of SRSF protein kinase 3 (Homo sapiens) (Q9UPE1 whole entry): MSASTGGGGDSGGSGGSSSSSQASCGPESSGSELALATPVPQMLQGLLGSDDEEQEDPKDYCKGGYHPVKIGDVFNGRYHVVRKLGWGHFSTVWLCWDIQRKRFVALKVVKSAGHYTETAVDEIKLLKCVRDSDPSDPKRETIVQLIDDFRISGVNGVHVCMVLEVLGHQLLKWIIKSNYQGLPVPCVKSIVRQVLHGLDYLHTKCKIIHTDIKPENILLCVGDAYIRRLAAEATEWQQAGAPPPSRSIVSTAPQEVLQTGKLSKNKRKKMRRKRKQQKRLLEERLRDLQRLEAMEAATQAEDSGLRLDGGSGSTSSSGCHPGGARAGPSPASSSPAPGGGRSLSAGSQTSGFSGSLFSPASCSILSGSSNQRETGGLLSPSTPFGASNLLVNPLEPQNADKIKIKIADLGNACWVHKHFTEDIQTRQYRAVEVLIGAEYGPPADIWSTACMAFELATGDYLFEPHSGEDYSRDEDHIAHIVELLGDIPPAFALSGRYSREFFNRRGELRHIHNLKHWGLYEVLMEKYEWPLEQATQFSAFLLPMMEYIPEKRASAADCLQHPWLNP
Chain of Misshapen-like kinase 1 (Homo sapiens) (Q8N4C8 whole entry, looked up): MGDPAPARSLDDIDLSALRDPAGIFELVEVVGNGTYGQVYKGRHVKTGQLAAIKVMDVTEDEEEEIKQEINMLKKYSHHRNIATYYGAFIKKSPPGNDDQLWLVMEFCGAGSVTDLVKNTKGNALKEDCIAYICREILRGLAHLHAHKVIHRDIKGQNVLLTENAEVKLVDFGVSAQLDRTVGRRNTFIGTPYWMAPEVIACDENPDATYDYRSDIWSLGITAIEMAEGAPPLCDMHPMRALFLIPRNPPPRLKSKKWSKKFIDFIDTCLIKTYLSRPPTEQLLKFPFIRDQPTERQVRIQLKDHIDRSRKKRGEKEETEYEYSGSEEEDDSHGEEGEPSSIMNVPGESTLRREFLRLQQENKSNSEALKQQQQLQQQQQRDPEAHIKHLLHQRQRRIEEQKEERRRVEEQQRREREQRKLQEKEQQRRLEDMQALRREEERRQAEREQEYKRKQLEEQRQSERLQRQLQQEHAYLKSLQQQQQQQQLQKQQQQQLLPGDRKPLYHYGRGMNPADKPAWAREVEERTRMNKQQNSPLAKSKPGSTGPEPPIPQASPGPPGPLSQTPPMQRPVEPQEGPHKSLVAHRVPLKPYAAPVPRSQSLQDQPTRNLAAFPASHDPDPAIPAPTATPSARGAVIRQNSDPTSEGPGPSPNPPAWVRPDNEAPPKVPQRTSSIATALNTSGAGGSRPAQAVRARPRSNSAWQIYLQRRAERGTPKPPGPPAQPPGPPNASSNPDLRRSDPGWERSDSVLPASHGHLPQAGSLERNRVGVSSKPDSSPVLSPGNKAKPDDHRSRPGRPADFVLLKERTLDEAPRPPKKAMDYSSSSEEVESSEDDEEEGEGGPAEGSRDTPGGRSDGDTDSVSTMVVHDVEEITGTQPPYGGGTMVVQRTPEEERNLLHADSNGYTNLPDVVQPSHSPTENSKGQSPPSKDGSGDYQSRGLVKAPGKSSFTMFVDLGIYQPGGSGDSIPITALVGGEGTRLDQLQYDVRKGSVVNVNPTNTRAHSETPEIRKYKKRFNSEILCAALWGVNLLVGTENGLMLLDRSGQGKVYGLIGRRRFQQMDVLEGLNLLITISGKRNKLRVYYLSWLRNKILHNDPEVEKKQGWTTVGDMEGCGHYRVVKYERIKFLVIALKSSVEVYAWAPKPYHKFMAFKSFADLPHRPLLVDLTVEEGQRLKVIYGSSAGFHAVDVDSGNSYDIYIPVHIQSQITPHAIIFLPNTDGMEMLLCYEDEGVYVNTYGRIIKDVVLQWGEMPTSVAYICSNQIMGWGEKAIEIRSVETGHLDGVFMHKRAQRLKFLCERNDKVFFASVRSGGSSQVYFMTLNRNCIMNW
Chain of Leukocyte tyrosine kinase receptor (Homo sapiens) (P29376 whole entry): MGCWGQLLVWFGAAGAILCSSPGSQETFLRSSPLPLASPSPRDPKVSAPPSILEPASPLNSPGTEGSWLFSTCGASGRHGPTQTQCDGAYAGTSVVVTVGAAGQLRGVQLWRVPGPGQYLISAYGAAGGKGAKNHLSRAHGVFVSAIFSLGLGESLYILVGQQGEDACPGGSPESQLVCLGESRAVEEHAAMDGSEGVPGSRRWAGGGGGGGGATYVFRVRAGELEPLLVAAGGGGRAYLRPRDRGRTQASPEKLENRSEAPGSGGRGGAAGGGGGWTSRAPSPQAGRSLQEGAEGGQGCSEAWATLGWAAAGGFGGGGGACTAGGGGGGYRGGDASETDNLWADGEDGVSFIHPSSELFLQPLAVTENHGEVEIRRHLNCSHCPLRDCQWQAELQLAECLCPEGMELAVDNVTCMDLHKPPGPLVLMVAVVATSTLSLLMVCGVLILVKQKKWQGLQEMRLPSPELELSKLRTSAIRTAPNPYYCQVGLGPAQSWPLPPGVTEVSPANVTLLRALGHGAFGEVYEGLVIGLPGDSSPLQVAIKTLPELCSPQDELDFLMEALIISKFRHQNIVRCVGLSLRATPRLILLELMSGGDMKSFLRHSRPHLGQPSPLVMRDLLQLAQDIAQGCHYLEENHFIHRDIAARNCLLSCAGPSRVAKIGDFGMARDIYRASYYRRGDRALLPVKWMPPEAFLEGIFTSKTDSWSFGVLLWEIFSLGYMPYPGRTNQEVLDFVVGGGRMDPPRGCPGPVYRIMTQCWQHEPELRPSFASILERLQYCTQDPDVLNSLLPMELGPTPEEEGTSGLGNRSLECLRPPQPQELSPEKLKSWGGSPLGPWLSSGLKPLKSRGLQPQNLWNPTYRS
Chain of Protein-tyrosine kinase 6 (Homo sapiens) (Q13882 whole entry, looked up, canonical isoform): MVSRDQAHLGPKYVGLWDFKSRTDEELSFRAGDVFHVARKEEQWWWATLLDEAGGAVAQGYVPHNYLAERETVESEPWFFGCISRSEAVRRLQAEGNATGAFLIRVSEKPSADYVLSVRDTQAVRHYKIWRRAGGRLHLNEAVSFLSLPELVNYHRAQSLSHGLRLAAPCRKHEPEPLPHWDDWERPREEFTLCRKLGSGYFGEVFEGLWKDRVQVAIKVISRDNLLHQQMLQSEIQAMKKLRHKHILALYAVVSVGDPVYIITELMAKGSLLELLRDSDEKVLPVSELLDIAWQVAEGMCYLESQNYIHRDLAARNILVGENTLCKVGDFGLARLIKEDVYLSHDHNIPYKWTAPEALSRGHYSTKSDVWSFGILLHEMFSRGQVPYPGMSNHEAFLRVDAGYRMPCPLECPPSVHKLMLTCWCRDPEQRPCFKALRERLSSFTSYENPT
Chain of Calcium/calmodulin-dependent protein kinase type 1D (Homo sapiens) (Q8IU85 whole entry, looked up): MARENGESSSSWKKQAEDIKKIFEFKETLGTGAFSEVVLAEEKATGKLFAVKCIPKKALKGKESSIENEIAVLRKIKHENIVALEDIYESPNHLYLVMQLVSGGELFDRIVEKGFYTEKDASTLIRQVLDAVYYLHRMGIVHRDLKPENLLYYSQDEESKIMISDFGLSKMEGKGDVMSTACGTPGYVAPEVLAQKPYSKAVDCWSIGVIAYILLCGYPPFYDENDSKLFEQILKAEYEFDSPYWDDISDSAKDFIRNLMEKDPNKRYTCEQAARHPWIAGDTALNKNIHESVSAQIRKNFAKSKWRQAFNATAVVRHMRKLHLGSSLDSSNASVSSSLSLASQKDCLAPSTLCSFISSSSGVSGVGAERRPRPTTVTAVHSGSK

| SMILES | inhibition [1] [%] | inhibition [2] [%] | inhibition [3] [%] | inhibition [4] [%] | inhibition [5] [%] | inhibition [6] [%] | inhibition [7] [%] | inhibition [8] [%] | inhibition [9] [%] | inhibition [10] [%] | inhibition [11] [%] | inhibition [12] [%] | inhibition [13] [%] | inhibition [14] [%] | inhibition [15] [%] | inhibition [16] [%] | inhibition [17] [%] | inhibition [18] [%] |
| --- | --- | --- | --- | --- | --- | --- | --- | --- | --- | --- | --- | --- | --- | --- | --- | --- | --- | --- |
| CN1CCN(c2ccc(-c3cnc4c(c3)N(Cc3cc(Cl)ccc3Cl)CCN4)cn2)CC1 | < 50 | < 50 | < 50 | < 50 | < 50 | < 50 | < 50 | < 50 | < 50 | < 50 | < 50 | 97 | < 50 | < 50 | < 50 | < 50 | < 50 | < 50 |
| COC1CCN(C(=O)c2ccc(-c3cnc4c(c3)N(Cc3cc(Cl)ccc3C(F)(F)F)CCN4)cc2)CC1 | < 50 |  | < 50 | < 50 |  | < 50 |  | < 50 | < 50 | < 50 | < 50 | 95.5 |  |  | < 50 | < 50 |  |  |
| O=C(c1ccc(-c2cnc3c(c2)N(Cc2cc(Cl)ccc2C(F)(F)F)CCN3)cc1)N1CCCCC1 | < 50 |  | < 50 | < 50 |  | < 50 |  | < 50 | < 50 | < 50 | < 50 | 89.3 |  |  | < 50 | < 50 |  |  |
| O=C(c1ccc(-c2cnc3c(c2)N(Cc2cc(Cl)ccc2C(F)(F)F)CCN3)cc1)N1CCC(N2CCCC2)CC1 | 81.6 |  | < 50 | < 50 |  | < 50 |  | < 50 | < 50 | < 50 | < 50 | 80.7 |  |  | < 50 | < 50 |  |  |
| CN1CCN(c2ccc(-c3cnc4c(c3)N(Cc3c(F)ccc(F)c3Cl)CCN4)cn2)CC1 | < 50 | < 50 | < 50 | < 50 | 96 | < 50 | < 50 | < 50 | < 50 | < 50 | < 50 | 97 | < 50 | < 50 | < 50 | < 50 | < 50 | < 50 |
| CN1CCN(c2ccc(-c3cnc4c(c3)N(Cc3cc(F)ccc3F)CCN4)cn2)CC1 | < 50 | < 50 | < 50 | < 50 | < 50 | < 50 | < 50 | < 50 | < 50 | < 50 | < 50 | 96.8 | < 50 | < 50 | < 50 | < 50 | < 50 | < 50 |

More lines, now with the values ahead:

| inhibition [1] [%] | inhibition [2] [%] | inhibition [3] [%] | inhibition [4] [%] | inhibition [5] [%] | inhibition [6] [%] | inhibition [7] [%] | inhibition [8] [%] | inhibition [9] [%] | inhibition [10] [%] | inhibition [11] [%] | inhibition [12] [%] | inhibition [13] [%] | inhibition [14] [%] | inhibition [15] [%] | inhibition [16] [%] | inhibition [17] [%] | inhibition [18] [%] | SMILES |
| --- | --- | --- | --- | --- | --- | --- | --- | --- | --- | --- | --- | --- | --- | --- | --- | --- | --- | --- |
| < 50 | < 50 | < 50 | < 50 | < 50 | < 50 | < 50 | < 50 | < 50 | < 50 | < 50 | 99 | < 50 | < 50 | < 50 | 79 | < 50 | < 50 | CN1CCN(c2ccc(-c3cnc4c(c3)N(Cc3cc(Cl)ccc3C(F)(F)F)CCN4)cn2)CC1 |
| < 50 | < 50 | < 50 | < 50 | < 50 | < 50 | < 50 | < 50 | < 50 | < 50 | < 50 | 100 | < 50 | < 50 | < 50 | 72 | < 50 | < 50 | FC(F)(F)c1ccc(Cl)cc1CN1CCNc2ncc(-c3ccnc(N4CCNCC4)c3)cc21 |
| < 50 | < 50 | < 50 | < 50 | < 50 | < 50 | < 50 | < 50 | < 50 | < 50 | < 50 | 99 | < 50 | < 50 | < 50 | 72 | < 50 | < 50 | CC(=O)N1CCN(c2cc(-c3cnc4c(c3)N(Cc3cc(Cl)ccc3C(F)(F)F)CCN4)ccn2)CC1 |
| < 50 |  | < 50 | < 50 |  | < 50 |  | < 50 | < 50 | < 50 | < 50 | 92.7 |  |  | < 50 | < 50 |  |  | O=C(O)c1ccc(-c2cnc3c(c2)N(Cc2cc(Cl)ccc2C(F)(F)F)CCN3)cc1 |
